pIC50: −log10 of the molar value. Some results are limits rather than exact numbers.

What all share (type): functional, cell-based
The test system of one experiment is HepG2. Kind of experiment: Cytotoxicity against human HepG2 cells after 48 hrs by MTT assay. Particulars: HepG2, 48 h. In outline: (§1)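 Cells grown in DMEM with 10% FBS and passaged by trypsinization at 70-80% confluence. Seeding density was 8 × 10^4 cells/well for MKN45, HT-29 and MCF-7 and 5 × 10^4 cells/well for HepG2, then 24 h attachment at 37 °C. Compounds from 10 mM DMSO stock were diluted in medium and applied for 48 h at 37 °C, with 0.1% DMSO as negative control.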
(In general: Tetrazolium dyes change colour on reduction, which living cells bring about.)

The subject of a further experiment is MCF7. The experiment is described as follows: Cytotoxicity against human MCF7 cells after 48 hrs by MTT assay. Conditions: MCF7, 48 h. The procedure, abridged: as §1
In another experiment the test system is MKN-45. The experiment is described as follows: Cytotoxicity against human MKN45 cells after 48 hrs by MTT assay. Particulars: MKN-45, 48 h. In outline:
as §1

The test system of a further experiment is HT-29. Kind of experiment: Cytotoxicity against human HT-29 cells after 48 hrs by MTT assay. Conditions: HT-29, 48 h. In outline:
as §1

Turning to `COc1cc(-c2nnc(SC)n2/N=C/c2ccccc2)cc(OC)c1OC`, the pIC50 (usually the IC50 on a negative log10 scale, so that one unit is a factor of ten) in the experiment with HepG2 is under 3.70; in the experiment with MCF7, under 3.70; in the experiment on MKN-45 it was 4.55; in the experiment on HT-29, under 3.70.
On to `COc1cc(-c2nnc(SCc3ccccc3)n2/N=C/c2ccccc2)cc(OC)c1OC`, for which the pIC50 with HepG2, with MCF7, in the experiment on MKN-45 and with HT-29 was under 3.70 in each case.
For the molecule `COc1cc(-c2nnc(SCc3ccc(F)cc3)n2/N=C/c2ccccc2)cc(OC)c1OC`, the pIC50 in the experiment with HepG2, with MCF7, in the experiment with MKN-45 and with HT-29 was under 3.70 in each case.
For the molecule `COc1cc(-c2nnc(SCc3ccccc3Cl)n2/N=C/c2ccccc2)cc(OC)c1OC`, the pIC50 in the experiment on HepG2 was 4.50; in the experiment with MCF7, under 3.70; in the experiment on MKN-45, under 3.70; in the experiment with HT-29 it was under 3.70.
Regarding `COc1ccc(/C=N/n2c(SC)nnc2-c2cc(OC)c(OC)c(OC)c2)c(OC)c1`, the pIC50 in the experiment with HepG2 was under 3.70; in the experiment with MCF7, under 3.70; with MKN-45 it was under 3.70; in the experiment on HT-29, 3.84.
For the molecule `COc1ccc(/C=N/n2c(SCc3ccc(F)cc3)nnc2-c2cc(OC)c(OC)c(OC)c2)c(OC)c1`, the negative logarithm of the IC50 (pIC50) in the experiment with HepG2 is under 3.70; in the experiment on MCF7 it was under 3.70; with MKN-45, under 3.70; with HT-29, 3.90.
Turning to `COc1ccc(/C=N/n2c(SCc3ccccc3Cl)nnc2-c2cc(OC)c(OC)c(OC)c2)c(OC)c1`, the pIC50 is under 3.70 with HepG2, 4.20 in the experiment on MCF7, under 3.70 in the experiment on MKN-45 and under 3.70 in the experiment with HT-29.
Turning to `COc1ccc(/C=N/n2c(SCc3ccccc3)nnc2-c2cc(OC)c(OC)c(OC)c2)c(OC)c1`, the pIC50 in the experiment on HepG2 was 4.22; with MCF7, 3.82; with MKN-45, 4.31; with HT-29, under 3.70.
The like results for `CCOC(=O)CSc1nnc(-c2cc(OC)c(OC)c(OC)c2)n1/N=C/c1ccc(OC)cc1OC` were, in that order, under 3.70, under 3.70, under 3.70 and under 3.70.
Regarding `COc1cc(-c2nnc3n2NC(CC(=O)c2ccc(C)cc2)(c2ccccc2)S3)cc(OC)c1OC` (stereo not given), the pIC50 in the experiment on HepG2 is 6.24; in the experiment on MCF7 it was under 3.70; with MKN-45, 5.13; in the experiment on HT-29, 3.82.
Taken in the same sequence, the figures for `CCOC(=O)CC1(c2ccccc2)Nn2c(nnc2-c2cc(OC)c(OC)c(OC)c2)S1` (stereo not given) were under 3.70, under 3.70, under 3.70 and under 3.70.
Taken in the same sequence, the figures for `COc1ccc(C2(CC(=O)c3ccc(C)cc3)Nn3c(nnc3-c3cc(OC)c(OC)c(OC)c3)S2)c(OC)c1` (stereo not given) were 5.50, 4.96, 4.86 and 4.18.
With `COc1cccc2c1C(=O)c1c(O)c3c(c(O)c1C2=O)C[C@@](O)(C(=O)CO)C[C@@H]3O[C@H]1C[C@H](N)[C@H](O)[C@H](C)O1` [DOXORUBICIN], the pIC50 with HepG2 is 5.25; in the experiment on MKN-45, 6.77.

(Values after ChEMBL document CHEMBL2040825, “Synthesis and cytotoxicity of 3,4-disubstituted-5-(3,4,5-trimethoxyphenyl)-4H-1,2,4-triazoles and novel 5,6-dihydro-[1,2,4]triazolo[3,4-b][1,3,4]thiadiazole derivatives bearing 3,4,5-trimethoxyphenyl moiety” (Bioorg Med Chem Lett, 2012).)
